Experimental findings from ChEMBL document CHEMBL1150589, “New sesquiterpenoids from the root of Guatteria multivenia” (J Nat Prod, 2002) are described below.

In general, IC50 refers to the midpoint of a concentration-inhibition curve. The low end stands for greater potency in that assay, the high end for weaker potency in that assay. Usually MIC stands for the lowest concentration that inhibits growth of the organism. Higher therefore signals a less susceptible organism.

For one experiment, the system named is Cryptococcus neoformans. As to the kind of experiment: Antimicrobial activity against Cryptococcus neoformans. In kind it is functional, organism-based. The method, boiled down: (§1)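 Antimicrobial assay run per an earlier method. Both IC50 and MIC were reported in µg/mL. Amphotericin B was the positive control for C. albicans and C. neoformans.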
Experiment [1] relates to Staphylococcus aureus. The experiment is described as follows: Antimicrobial activity against Staphylococcus aureus. In kind it is functional, organism-based. The method, boiled down: as §1
Experiment [2] relates to Staphylococcus aureus. The experiment is described as follows: Antimicrobial activity against methicillin-resistant Staphylococcus aureus. In kind it is functional, organism-based.
In another experiment the test system is Candida albicans. As to the kind of experiment: Antimicrobial activity against Candida albicans. The class given is functional, organism-based. The method, boiled down: as §1
The nature of experiment [3]: Inhibition of Candida albicans secreted aspartic protease. The method, boiled down: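 SAP inhibition assay run per an earlier method, with IC50 reported in µg/mL. Pepstatin A was the positive control.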

The structures appear in SMILES notation. In brackets after ≈: the same amount, converted by molar mass.

Turning to `O=C1c2ccccc2-c2c3c(cc4ccnc1c24)OCO3` [LIRIODENINE], the IC50 with Cryptococcus neoformans came to 2 µg/mL (≈ 7.27 µM); in the experiment with Staphylococcus aureus [1], 2 µg/mL (≈ 7.27 µM); in the experiment with Staphylococcus aureus [2], 2 µg/mL (≈ 7.27 µM); in the experiment with Candida albicans, 3.5 µg/mL (≈ 12.7 µM). Besides, the MIC was found to be 12.5 µg/mL (≈ 45.4 µM) in the experiment with Cryptococcus neoformans, 3.13 µg/mL (≈ 11.4 µM) in the experiment with Staphylococcus aureus [1], 3.13 µg/mL (≈ 11.4 µM) against Staphylococcus aureus [2] and 6.25 µg/mL (≈ 22.7 µM) in the experiment on Candida albicans.
Turning to `O=C(O)c1cn(C2CC2)c2cc(N3CCNCC3)c(F)cc2c1=O` [CIPROFLOXACIN], in the experiment on Staphylococcus aureus [1], the IC50 came out at 0.07 µg/mL (≈ 0.211 µM) and the MIC is 0.39 µg/mL (≈ 1.18 µM). Further, in the experiment on Staphylococcus aureus [2], the MIC worked out at 3.13 µg/mL (≈ 9.45 µM).
`C[C@@H]1[C@H](O)[C@@H](C)/C=C/C=C/C=C/C=C/C=C/C=C/C=C/[C@H](O[C@@H]2O[C@H](C)[C@@H](O)[C@H](N)[C@@H]2O)C[C@@H]2O[C@](O)(C[C@@H](O)C[C@@H](O)[C@H](O)CC[C@@H](O)C[C@@H](O)CC(=O)O[C@H]1C)C[C@H](O)[C@H]2C(=O)O` [AMPHOTERICIN B]: the IC50 came out at 0.3 µg/mL (≈ 0.325 µM) with Cryptococcus neoformans and 0.06 µg/mL (≈ 0.0649 µM) in the experiment on Candida albicans. Further, it took 0.63 µg/mL (≈ 0.682 µM) to inhibit growth in the experiment with Cryptococcus neoformans (MIC).
As to `COc1ccc2c(c1)C(=O)c1nccc3cc4c(c-2c13)OCO4` [ATHEROSPERMIDINE], the IC50 in experiment [3] is 45 µg/mL (≈ 147 µM).
`CC(C)CC(=O)N[C@H](C(=O)N[C@H](C(=O)N[C@@H](CC(C)C)[C@@H](O)CC(=O)N[C@@H](C)C(=O)N[C@@H](CC(C)C)[C@@H](O)CC(=O)O)C(C)C)C(C)C` [PEPSTATIN] displayed an IC50 in experiment [3] of 0.006 µg/mL (≈ 0.00875 µM).
